Data reported in ChEMBL document CHEMBL4330070, “Design and synthesis of novel pyrimidine derivatives as potent antitubercular agents” (Eur J Med Chem, 2019).
Calls of active or inactive are those of the source. The rule behind the calls is not given here.

Tests used:
[1] = system: Mycobacterium tuberculosis; experiment: Antimicrobial activity against autoluminescent Mycobacterium tuberculosis H37Ra assessed as test compound concentration causing ratio of drug treated RLU/untreated RLU less than 10% measured every day up to 6 days by luminometric method; assay type: functional; settings: 144 h
Method in brief: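 Autoluminescent marker-free H37Ra (UAIRa) grown in 7H9 with OADC and 0.05% Tween 80 until RLU exceeded 5 million/mL, then diluted to 10,000-50,000 RLU/mL in 7H9 without Tween 80. Compounds tested as 2-fold dilutions from 100 to 0.625 µg/mL, with DMSO 2% and rifampicin 1 µg/mL controls. RLU read daily to day 6. MIC is the lowest concentration giving RLU drug/DMSO below 10%.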

[2] = system: Mycobacterium tuberculosis; experiment: Antimicrobial activity against autoluminescent Mycobacterium tuberculosis H37Ra infected in BALB/c mouse assessed as reduction in bacterial burden in spleen at 200 mg/kg administered daily via gavage for 5 days and measured on day 6 by luminometric method; assay type: functional, organism-based
Method in brief: (§1)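 Mice grouped by similar RLU, four per group. Dosed by gavage daily from day 0 to day 5 in 0.5% CMC-Na, with vehicle, RIF 10 mg/kg and PZA 150 mg/kg controls. Lung or spleen burden read as log10 RLU, mean ± SD.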

[3] = system: Mycobacterium tuberculosis; experiment: Antimicrobial activity against autoluminescent Mycobacterium tuberculosis H37Ra infected in BALB/c mouse assessed as reduction in bacterial burden in lung at 200 mg/kg administered daily via gavage for 5 days and measured on day 6 by luminometric method; assay type: functional, organism-based; method in brief: as §1
[4] = system: Mycobacterium tuberculosis; experiment: Synergistic antimicrobial activity against autoluminescent Mycobacterium tuberculosis H37Ra assessed as test compound concentration causing ratio of drug treated RLU/untreated RLU less than 10% by measuring FICI at 0.0625 to 2 times MIC after 7 days in presence of sulfamethoxazole by luminometric method; assay type: functional
Method in brief: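 Exponential-phase UAIRa in 7H9 without Tween 80 at 10,000-50,000 RLU/mL. Compound at 2-fold dilutions from 2×MIC to MIC/16, each combined with sulfamethoxazole at 16, 8, 4 or 2 µg/mL, with a 2% DMSO control. RLU read after 7 days at 37 °C. MIC taken as RLU drug/DMSO below 10%. FICI is the sum of MIC in combination over MIC alone for each drug.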

[5] = Toxicity in Balb/c mouse infected with Mycobacterium tuberculosis H37Ra assessed as mouse death at 200 mg/kg administered daily via gavage for 5 days; assay type: organism-based; settings: in vivo, po, 120 h
Method in brief: (§2)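 Female BALB/c mice aged 4-5 weeks infected by tail vein with autoluminescent H37Ra, four per group. Gavage daily from day 0 to day 5 in 0.5% CMC-Na vehicle. Deaths recorded over the 6-day treatment period and reported as percent survival.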

[6] = Toxicity in Balb/c mouse infected with Mycobacterium tuberculosis H37Ra assessed as mouse death at 300 mg/kg administered daily via gavage for 5 days; assay type: organism-based; settings: in vivo, po, 120 h; method in brief: as §2
[7] = Toxicity in Balb/c mouse infected with Mycobacterium tuberculosis H37Ra assessed as mouse death at 100 mg/kg administered daily via gavage for 5 days; assay type: organism-based; settings: in vivo, po, 120 h; method in brief: as §2
[8] = system: Mycobacterium tuberculosis; experiment: Antimicrobial activity against autoluminescent Mycobacterium tuberculosis H37Ra infected in BALB/c mouse assessed as reduction in bacterial burden in spleen at 100 to 300 mg/kg administered daily via gavage for 5 days and measured on day 6 by luminometric method; assay type: functional; method in brief: as §1
[9] = system: Mycobacterium tuberculosis; experiment: Antimicrobial activity against autoluminescent Mycobacterium tuberculosis H37Ra infected in BALB/c mouse assessed as reduction in bacterial burden in lung at 100 to 300 mg/kg administered daily via gavage for 5 days and measured on day 6 by luminometric method; assay type: functional; method in brief: as §1
[10] = system: Mycobacterium tuberculosis; experiment: Antimicrobial activity against autoluminescent Mycobacterium tuberculosis H37Ra infected in BALB/c mouse assessed as reduction in bacterial burden in lung at 300 mg/kg administered daily via gavage for 5 days and measured on day 6 by luminometric method; assay type: functional; method in brief: as §1
[11] = system: Mycobacterium tuberculosis; experiment: Antimicrobial activity against autoluminescent Mycobacterium tuberculosis H37Ra infected in BALB/c mouse assessed as reduction in bacterial burden in spleen at 300 mg/kg administered daily via gavage for 5 days and measured on day 6 by luminometric method; assay type: functional, organism-based; method in brief: as §1

Structure (SMILES)	MIC [1]	other results
CC(C)S(=O)(=O)c1ccccc1Nc1nc(Nc2ccc(C(N)=O)cc2)ncc1Cl	> 200 µM	
COc1ccc(CCNc2nc(Nc3cc(C)c(C4CCNCC4)cc3OC(C)C)ncc2Cl)cc1	5 µM	Activity [2]: inactive; Activity [3]: inactive; fractional inhibitory concentration index (FICI) [4]: 1.24; Activity [5]: Toxic
Cc1cc(Nc2ncc(Cl)c(Nc3ccccc3S(=O)(=O)C(C)C)n2)c(OC(C)C)cc1N1CCN(C)CC1	18 µM	
Cc1cc(Nc2ncc(Cl)c(Nc3ccc4ccccc4c3)n2)c(OC(C)C)cc1C1CCNCC1	10 µM	
Cc1cc(Nc2ncc(Cl)c(NCCc3ccccc3)n2)c(OC(C)C)cc1C1CCNCC1	5 µM	Activity [2]: Active; Activity [3]: Active; Activity [6]: Non-Toxic; fractional inhibitory concentration index (FICI) [4]: 0.74; Activity [5]: Non-Toxic
Cc1cc(NS(=O)(=O)c2ccc(N)cc2)no1 [SULFAMETHOXAZOLE]	67 µM	
CC(C)S(=O)(=O)c1ccccc1Nc1nc(Nc2ccc(C#N)c(F)c2)ncc1Cl	> 200 µM	
CC(C)S(=O)(=O)c1ccccc1Nc1nc(Nc2ccccc2OCCCN2CCOCC2)ncc1Cl	> 150 µM	
Cc1cc(Nc2ncc(Cl)c(Nc3cccc4ccccc34)n2)c(OC(C)C)cc1C1CCNCC1	5 µM	Activity [7]: Non-Toxic; Activity [8]: 0.5 log10RLU; Activity [6]: Non-Toxic; Activity [9]: 2 log10RLU; fractional inhibitory concentration index (FICI) [4]: 0.74
Cc1cc(Nc2ncc(Cl)c(Nc3ccccc3S(=O)(=O)C(C)C)n2)c(OC(C)C)cc1C1CCNCC1 [CERITINIB]	9 µM	Activity [6]: Toxic; Activity [10]: 1 log10RLU; Activity [11]: inactive; fractional inhibitory concentration index (FICI) [4]: 0.74
Cc1cc(Nc2ncc(Cl)c(NCc3ccccc3)n2)c(OC(C)C)cc1C1CCNCC1	10 µM	
Cc1cc(Cc2ncc(Cl)c(NCCc3ccc(O)cc3)n2)c(OC(C)C)cc1C1CCNCC1	10 µM	
Cc1cc(Nc2ncc(Cl)c(Nc3ccc(O)cc3)n2)c(OC(C)C)cc1C1CCNCC1	10 µM	
CC(C)S(=O)(=O)c1ccccc1Nc1nc(Nc2ccccc2C#N)ncc1Cl	> 200 µM	
Cc1cc(Nc2ncc(Cl)c(N[C@H](C)c3ccccc3)n2)c(OC(C)C)cc1C1CCNCC1	10 µM	
COc1ccc(-c2cc(Nc3nc(Nc4cc(C)c(C5CCNCC5)cc4OC(C)C)ncc3Cl)ccc2OC)cc1	17 µM	
COc1ccc(Nc2nc(Nc3cc(C)c(C4CCNCC4)cc3OC(C)C)ncc2Cl)cc1Br	9 µM	

Structure (SMILES)	MIC [1]	other results
Cc1cc(Nc2ncc(Cl)c(NCCc3ccc(F)cc3)n2)c(OC(C)C)cc1C1CCNCC1	10 µM	
Cc1cc(Nc2ncc(Cl)c(NC3CCCCC3)n2)c(OC(C)C)cc1C1CCNCC1	11 µM	
CC(C)S(=O)(=O)c1ccccc1Nc1nc(NCCc2ccc(Br)cc2)ncc1Cl	> 150 µM	
Cc1cc(Nc2ncc(Cl)c(Nc3ccccc3O)n2)c(OC(C)C)cc1C1CCNCC1	≤ 10 µM	
COc1ccc(Nc2ncc(Cl)c(Nc3ccccc3S(=O)(=O)C(C)C)n2)cc1	> 200 µM	
Cc1cc(Nc2ncc(Cl)c(Nc3cc(C(F)(F)F)cc(C(F)(F)F)c3)n2)c(OC(C)C)cc1C1CCNCC1	17 µM	
Cc1cc(Nc2ncc(Cl)c(NCCc3cccs3)n2)c(OC(C)C)cc1C1CCNCC1	10 µM	
CC(C)S(=O)(=O)c1ccccc1Nc1nc(Nc2ccccc2O)ncc1Cl	> 200 µM	
Cc1cc(Nc2ncc(Cl)c(Nc3ccccc3S(=O)(=O)C(C)C)n2)c(OC(C)C)cc1N1CCNCC1	9 µM	
Cc1cc(Nc2ncc(Cl)c(Nc3cccc(-c4ccccc4)c3)n2)c(OC(C)C)cc1C1CCNCC1	19 µM	
Cc1cc(Nc2ncc(Cl)c(NC(C)(C)Cc3ccc4ccccc4c3)n2)c(OC(C)C)cc1C1CCNCC1	18 µM	
CC(C)S(=O)(=O)c1ccccc1Nc1nc(Nc2ccc(Cl)cc2)ncc1Cl	> 200 µM	
Cc1cc(Nc2ncc(Cl)c(Nc3ccc(C(N)=O)cc3)n2)c(OC(C)C)cc1C1CCNCC1	20 µM	
Cc1cc(Nc2ncc(Cl)c(Nc3ccccc3S(=O)(=O)C(C)C)n2)c(OC(C)C)cc1N1CCOCC1	> 150 µM	
Cc1cc(Nc2ncc(Cl)c(NC34CC5CC(CC(C5)C3)C4)n2)c(OC(C)C)cc1C1CCNCC1	20 µM	
Cc1cc(Nc2ncc(Cl)c(N3CCCc4ccccc43)n2)c(OC(C)C)cc1C1CCNCC1	20 µM	
